We go through 19 molecules from ChEMBL document CHEMBL2021807, “The conversion of oridonin to spirolactone-type or enmein-type diterpenoid: synthesis and biological evaluation of ent-6,7-seco-oridonin derivatives as novel potential anticancer agents” (Eur J Med Chem, 2012).

Test [1] is described as follows: Cytotoxicity against human CaEs17 cells after 72 hrs by MTT assay. The format is functional, cell-based. As to conditions: CaEs17, 72 h. The gist of the method: (§1)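 MTT assay. Log-phase cells were seeded at 5×10^4 cells/ml and treated in four replicates at 0.39–100 μg/ml, 37 °C, 5% CO2. At 72 h, MTT (5 mg/ml solution) was added for 4 h, then DMSO, and OD read at 490 nm. Negative reference was 0.1% DMSO; Taxol at 10 μg/ml served as positive reference. IC50 in μM, mean of three experiments.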

The test system of test [2] is K562. As to the kind of experiment: Cytotoxicity against human K562 cells after 72 hrs by MTT assay. In kind it is functional, cell-based. As to conditions: K562, 72 h. Put shortly:
as §1
A general note: Tetrazolium dyes change colour on reduction, which living cells bring about.

Test [3] concerns MGC-803. In words: Cytotoxicity against human MGC803 cells after 72 hrs by MTT assay. The format is functional, cell-based. As to conditions: MGC-803, 72 h. Put shortly: as §1
The subject of test [4] is Bel-7402. As to the kind of experiment: Cytotoxicity against human Bel7402 cells after 72 hrs by MTT assay. The format is functional, cell-based. As to conditions: Bel-7402, 72 h. Put shortly: as §1
Test [5] relates to A549. In words: Cytotoxicity against human A549 cells after 72 hrs by MTT assay. As to conditions: A549, 72 h. In kind it is functional, cell-based. Put shortly:
as §1

The subject of test [6] is HeLa. In words: Cytotoxicity against human HeLa cells after 72 hrs by MTT assay. The format is functional, cell-based. The gist of the method: as §1
The subject of test [7] is MCF7. As to the kind of experiment: Cytotoxicity against human MCF7 cells after 72 hrs by MTT assay. As to conditions: MCF7, 72 h. The format is functional, cell-based. Put shortly: as §1
Test [8] concerns MGC-803. As to the kind of experiment: Antitumor activity against human MGC803 cells xenografted in ICR mouse assessed as inhibition of tumor growth at 10 mg/kg, ip qd for 25 consecutive days dosed 7 days post tumor cells transplantation relative to untreated control. The format is functional. As to conditions: MGC-803, ip, 168 h, read-out: INH, route intraperitoneal. The gist of the method: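 MGC-803 gastric cancer tumors in mice, 8 per group. Intraperitoneal dosing at 10 mg/kg in 1% DMSO/2% poloxamer/97% saline, started 7 d after tumor transplantation and given once daily for 25 consecutive days. The negative control received 0.9% saline ip. At the end, mice were killed and weighed and tumors excised and weighed. Inhibition (%) = (1 − mean treated tumor weight/mean control tumor weight) × 100.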

Test [9] relates to HepG2. In words: Cytotoxicity against human HepG2 cells. The format is functional, cell-based.
The subject of test [10] is MGC-803. In words: Antitumor activity against human MGC803 cells xenografted in ICR mouse assessed as inhibition of tumor growth at 10 mg/kg, iv qd for 25 consecutive days dosed 7 days post tumor cells transplantation relative to untreated control. The format is functional. As to conditions: MGC-803, 168 h. The gist of the method:
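MGC-803 gastric cancer tumors in mice, 8 per group. Intravenous dosing at 10 mg/kg in 1% DMSO/2% poloxamer/97% saline, started 7 d after tumor transplantation and given once daily for 25 consecutive days. The control group received 0.9% saline ip. Tumors were excised and weighed at the end. Inhibition (%) = (1 − mean treated tumor weight/mean control tumor weight) × 100.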
Background: In xenograft studies the graft and the host belong to different species.

For the molecule `C=C1C(=O)[C@@]23C(=O)OC[C@]4(C(=O)CCC(C)(C)[C@H]4C=O)[C@@H]2CC[C@@H]1[C@H]3OC(=O)c1ccc(C(F)(F)F)cc1`, the IC50 in test [1] turned out to be 8960 nM; in test [2], 2820 nM; in test [3], 4930 nM; in [4], 3.99 µM.

`C=C1C(=O)[C@@]23C(=O)OC[C@]4(C(=O)CCC(C)(C)[C@H]4C=O)[C@@H]2CC[C@@H]1[C@H]3OC(=O)c1ccc([N+](=O)[O-])cc1`: the IC50 in test [1] came out at 2680 nM; in [2] it was 1330 nM; in test [3] it was 3330 nM; in test [4], 3.3 µM.

Consider `C=C1C(=O)[C@@]23C(=O)OC[C@]4(C(=O)CCC(C)(C)[C@H]4C=O)[C@@H]2CC[C@@H]1[C@H]3OC(=O)c1ccc(F)cc1`, for which the IC50 in test [1] amounted to 8310 nM; in test [2], 2700 nM; in test [3], 3960 nM; in [4], 3.75 µM.

Regarding `C=C1C(=O)[C@@]23C(=O)OC[C@]4(C(=O)CCC(C)(C)[C@H]4C=O)[C@@H]2CC[C@@H]1[C@H]3OC(=O)c1ccccc1F`, the IC50 in test [1] turned out to be 8550 nM; in test [2], 2860 nM; in test [3] it was 3940 nM; in test [4], 3.95 µM.

With `C=C1C(=O)[C@@]23C(=O)OC[C@]4(C(=O)CCC(C)(C)[C@H]4C=O)[C@@H]2CC[C@@H]1[C@H]3OC(=O)c1ccc(Cl)cc1`, the IC50 in test [1] worked out at 2550 nM; in [2], 1380 nM; in test [3], 3120 nM; in [4], 3.84 µM.

Take `C=C1C(=O)[C@@]23C(=O)OC[C@]4(C(=O)CCC(C)(C)[C@H]4C=O)[C@@H]2CC[C@@H]1[C@H]3OC(=O)c1ccccc1Cl`: the 50% inhibitory concentration (IC50) in [1] was determined as 2010 nM; in test [2] it was 1220 nM; in test [3], 2660 nM; in test [4], 2.89 µM.

Turning to `C=C1C(=O)[C@@]23C(=O)O[C@H]4CCC(C)(C)[C@H]5[C@H](O)OC[C@@]45[C@@H]2CC[C@@H]1[C@H]3O`, the IC50 in test [5] was 50.9 µM; in [1] it was 30800 nM; in test [2] it was 8110 nM; in test [6], 60.7 µM; in test [7], 68.2 µM; in test [4] it was 33 µM.

For the molecule `C=C1C(=O)[C@@]23C(=O)O[C@H]4CCC(C)(C)[C@H]5C(=O)OC[C@@]45[C@@H]2CC[C@@H]1[C@H]3O`, the IC50 in [5] came to 43.1 µM; in test [1], 23700 nM; in test [2], 2640 nM; in [6], 39.7 µM; in test [7], 20.3 µM; in [4] it was 16 µM.

Turning to `C=C1C(=O)[C@@]23C(=O)OC[C@]4(C(=O)CCC(C)(C)[C@H]4C=O)[C@@H]2CC[C@@H]1[C@H]3O`, the IC50 in [5] worked out at 4.58 µM; in test [1] it was 5850 nM; in [2], 2180 nM; in [6], 4.63 µM; in [7], 24 µM; in [4], 5.03 µM. The inhibition in vivo at 10 mg/kg in [8] was 31.4%.

For `C=C1C(=O)[C@@]23C(=O)OC[C@]4([C@@H](OC(C)=O)CCC(C)(C)[C@H]4C=O)[C@@H]2CC[C@@H]1[C@H]3O`, the IC50 in test [5] amounted to 26 µM; in [1], 72600 nM; in [2], 9560 nM; in [6], 79.4 µM; in test [7] it was 76.7 µM; in test [4] it was 75.4 µM.

On to `C=C1C(=O)[C@@]23C(=O)OC[C@]4(C(=O)CCC(C)(C)[C@H]4C=O)[C@@H]2CC[C@@H]1[C@H]3OC(C)=O`, for which the IC50 turned out to be 1350 nM in test [1], 1390 nM in test [2], 1660 nM in test [3] and 1.73 µM in [4].

`C=C1C(=O)[C@@]23C(=O)OC[C@]4(C(=O)CCC(C)(C)[C@H]4C=O)[C@@H]2CC[C@@H]1[C@H]3OC(=O)CC`: the IC50 in [1] came to 1400 nM; in [2], 1310 nM; in test [3], 1780 nM; in [4], 1.65 µM.

On to `C=C1C(=O)[C@@]23C(=O)OC[C@]4(C(=O)CCC(C)(C)[C@H]4C=O)[C@@H]2CC[C@@H]1[C@H]3OC(=O)c1ccccc1`, for which the IC50 is 1710 nM in test [1], 1480 nM in test [2], 1920 nM in test [3] and 1.85 µM in test [4].

`C=C1C(=O)[C@@]23C(=O)OC[C@]4(C(=O)CCC(C)(C)[C@H]4C=O)[C@@H]2CC[C@@H]1[C@H]3OC(=O)c1ccc(C)cc1`: the IC50 in test [1] was determined as 1050 nM; in [2], 1270 nM; in [3], 2240 nM; in [4], 1.54 µM.

As to `C=C1C(=O)[C@@]23C(=O)OC[C@]4(C(=O)CCC(C)(C)[C@H]4C=O)[C@@H]2CC[C@@H]1[C@H]3OC(=O)c1ccc(OC)cc1`, the IC50 in test [1] is 2980 nM; in test [2], 1650 nM; in [3] it was 1870 nM; in test [4] it was 2.8 µM.

In turn, `C=C1C(=O)[C@]23C[C@H]1C[C@H](O)[C@H]2[C@@]12CO[C@@H](O)[C@@H]1C(C)(C)CC[C@@H]2OC3=O` [EPINODOSIN] gave an IC50 in test [9] of 450 nM.

As for `C=C1C(=O)[C@]23[C@H](O)[C@H]1CC[C@H]2[C@@]12CO[C@]3(O)[C@@H](O)[C@@H]1C(C)(C)CC[C@@H]2O` [ORIDONIN], the IC50 in test [5] was 26.2 µM; in test [1] it was 11000 nM; in test [2], 4760 nM; in [6], 32.7 µM; in [3], 5690 nM; in test [7], 14.6 µM. Besides, the IC50 in test [4] worked out at 7.48 µM. Further, the inhibition in vivo at 10 mg/kg in [8] came to 26.3%.

Turning to `CC(=O)O[C@H]1C(=O)[C@@]2(C)[C@H]([C@H](OC(=O)c3ccccc3)[C@]3(O)C[C@H](OC(=O)[C@H](O)[C@@H](NC(=O)c4ccccc4)c4ccccc4)C(C)=C1C3(C)C)[C@]1(OC(C)=O)CO[C@@H]1C[C@@H]2O` [PACLITAXEL], the IC50 was determined as 430 nM in test [1], 410 nM in test [2], 850 nM in [3] and 1.89 µM in test [4]. Also, the inhibition in vivo at 10 mg/kg in test [10] was 66.6%.

In test [2], `C=C1C(=O)[C@]23C[C@H]1CC[C@H]2[C@@]1(CCCC(C)(C)[C@H]1CO)COC3=O` [SCULPONEATIN N] gave an IC50 of 210 nM.

Broadly, the IC50 is the concentration that inhibits the measured activity by half. Lower therefore signals higher potency.
